Source: ChEMBL document CHEMBL1157562, “Piperazinyl glutamate pyridines as potent orally bioavailable P2Y12 antagonists for inhibition of platelet aggregation” (J Med Chem, 2010)

Legend:
P2Y purinoceptor 12 = P2Y purinoceptor 12 (Homo sapiens, UniProt Q9H244); experiment: Displacement of [33P]ADP from human recombinant P2Y12 receptor expressed in CHO cells; format: cell-based
Method in brief: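 Washed membranes from CHO cells expressing synthetic human P2Y12, incubated 1 h at room temperature with 0.2 nM 33P-MeSADP in 50 mM Tris/100 mM NaCl/1 mM EDTA. Compound was tested as a 7-point 3-fold series in triplicate. Nonspecific binding was defined with 300 nM 2-MeSADP, followed by filtration.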

[1] = Antiplatelet aggregation activity against adenosine diphosphate-induced human platelet rich plasma assessed as inhibition of platelet aggregation by turbidimetric method; format: functional; conditions: Homo sapiens, Platelet, Plasma
Method in brief: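 Human PRP, prepared by two-step centrifugation and adjusted to 330 000 platelets/μL with PPP. Compound was preincubated 5 min at 37 °C in 0.5% DMSO, then 20 μM ADP was added. OD626 was read kinetically for 15 min at 37 °C with mixing between reads.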

Platelet = experiment: Relative potency, ratio of IC50 for drug to IC50 for AZD-6140 for platelet aggregation in human platelet rich plasma; format: functional

Chain of P2Y purinoceptor 12 (Q9H244 whole entry): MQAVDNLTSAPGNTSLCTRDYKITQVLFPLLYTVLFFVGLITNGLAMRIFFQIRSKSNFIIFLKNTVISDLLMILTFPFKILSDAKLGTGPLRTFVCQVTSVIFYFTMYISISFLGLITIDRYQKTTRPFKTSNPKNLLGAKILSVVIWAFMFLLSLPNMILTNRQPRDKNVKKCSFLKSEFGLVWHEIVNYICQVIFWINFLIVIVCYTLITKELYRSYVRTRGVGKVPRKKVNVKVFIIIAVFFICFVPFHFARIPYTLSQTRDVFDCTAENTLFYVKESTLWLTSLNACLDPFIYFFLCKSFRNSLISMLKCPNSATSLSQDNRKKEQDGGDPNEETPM

Row | Structure (SMILES) | Ki (P2Y purinoceptor 12) [nM] | IC50 [1] [nM] | Ratio IC50 (Platelet)
1 | CCCCCOC(=O)N1CCN(C(=O)[C@H](CCC(=O)O)NC(=O)c2cc(NC(=O)OCCCN)cc(-c3ccccc3)n2)CC1 | 1.9 | 5700 | 3.9
2 | CCCCOC(=O)N1CCN(C(=O)[C@H](CCC(=O)O)NC(=O)c2cc(OC3CCN(S(=O)(=O)CC)CC3)cc(-c3ccccc3)n2)CC1 | 7.6 | 3300 | 3.1
3 | CCCCCCOC(=O)N1CCN(C(=O)[C@H](CCC(=O)O)NC(=O)c2cc(OCCN)cc(-c3ccccc3)n2)CC1 | 8.4 | 4500 | 7.9
4 | CCCCCOC(=O)N1CCN(C(=O)[C@H](CCC(=O)O)NC(=O)c2cc(NC(=O)OCC)cc(-c3ccccc3)n2)CC1 | 11 | 9300 | 15
5 | CCCCCOC(=O)N1CCN(C(=O)[C@H](CCC(=O)O)NC(=O)c2cc(OCC3CCN(C(=O)C(F)(F)F)CC3)cc(-c3ccccc3)n2)CC1 | 4.5 | 3500 | 4.8
6 | CCCCOC(=O)N1CCN(C(=O)[C@H](CCC(=O)O)NC(=O)c2cc(N3CCC(N)CC3)cc(-c3ccccc3)n2)CC1 | 3.5 | 910 | 1.2
7 | CCOC(=O)N1CCN(C(=O)[C@H](CCC(=O)O)NC(=O)c2cc(OCCCOC)cc(-c3ccccc3)n2)CC1 | 69 | 8200 | 11
8 | CCCCCOC(=O)N1CCN(C(=O)[C@H](CCC(=O)O)NC(=O)c2cc(OC(=O)N3CC[C@H](OC)C3)cc(-c3ccccc3)n2)CC1 | 4.9 | 690 | 1
9 | CCCCCOC(=O)N1CCN(C(=O)[C@H](CCC(=O)O)NC(=O)c2cc(N3CCC(N4CCOCC4)CC3)cc(-c3ccccc3)n2)CC1 | 10 | 2000 | 0.95
10 | CCCCCOC(=O)N1CCN(C(=O)[C@H](CCC(=O)O)NC(=O)c2cc(C(=O)N3CCCCC3)cc(-c3ccccc3)n2)CC1 | 2.8 | 910 | 2.2
11 | CCCCCOC(=O)N1CCN(C(=O)[C@H](CCC(=O)O)NC(=O)c2cc(C(=O)NCCOC)cc(-c3ccccc3)n2)CC1 | 7.9 | 8000 | 18
12 | CCCCOC(=O)N1CCN(C(=O)[C@H](CCC(=O)O)NC(=O)c2cc(OCCCOC)cc(-c3ccccc3)n2)CC1 | 5.9 | 2200 | 3.9
13 | CCCCOC(=O)N1CCN(C(=O)[C@H](CCC(=O)O)NC(=O)c2cc(OC3CCN(C(C)C)CC3)cc(-c3ccccc3)n2)CC1 | 10 | 880 | 0.75
14 | CCCCOC(=O)N1CCN(C(=O)[C@H](CCC(=O)O)NC(=O)c2cc(OCCCCO)cc(-c3ccccc3)n2)CC1 | 4.9 | 4500 | 6.7
15 | CCCCOC(=O)N1CCN(C(=O)[C@H](CCC(=O)O)NC(=O)c2cc(OC(=O)N3CCOCC3)cc(-c3ccccc3)n2)CC1 | 1.7 | 760 | 0.75
16 | CCCCCOC(=O)N1CCN(C(=O)[C@H](CCC(=O)O)NC(=O)c2cc(OCC3CCN(S(=O)(=O)CC)CC3)cc(-c3ccccc3)n2)CC1 | 7.4 | 2800 | 1.9
17 | CCCCCCOC(=O)N1CCN(C(=O)[C@H](CCC(=O)O)NC(=O)c2cc(OCCCC)cc(-c3ccccc3)n2)CC1 | 89 | 97000 | 65
18 | CCCCCOC(=O)N1CCN(C(=O)[C@H](CCC(=O)O)NC(=O)c2cc(C(=O)NCCC)cc(-c3ccccc3)n2)CC1 | 11 | 12000 | 20
19 | CCOC(=O)N1CCN(C(=O)[C@H](CCC(=O)O)NC(=O)c2cc(OCCCCO)cc(-c3ccccc3)n2)CC1 | 132 | 13000 | 13
20 | CCCCCOC(=O)N1CCN(C(=O)[C@H](CCC(=O)O)NC(=O)c2cc(NC(=O)CN(C)C)cc(-c3ccccc3)n2)CC1 | 4.1 | 5600 | 6.4
21 | CCCCCOC(=O)N1CCN(C(=O)[C@H](CCC(=O)O)NC(=O)c2cc(NC(=O)N3CCC(OC)CC3)cc(-c3ccccc3)n2)CC1 | 9.2 | 5500 | 6.1
22 | CCCCOC(=O)N1CCN(C(=O)[C@H](CCC(=O)O)NC(=O)c2cc(OC3CCN(C)CC3)cc(-c3ccccc3)n2)CC1 | 2.5 | 2000 | 1.9
23 | CCCCCOC(=O)N1CCN(C(=O)[C@H](CCC(=O)O)NC(=O)c2cc(NC(=O)OCC3CCNCC3)cc(-c3ccccc3)n2)CC1 | 1.7 | 5800 | 3.7
24 | CCCCCOC(=O)N1CCN(C(=O)[C@H](CCC(=O)O)NC(=O)c2cc(CCCCN(C)C)cc(-c3ccccc3)n2)CC1 | 3.3 | 1000 | 1
25 | CCOC(=O)N1CCN(C(=O)[C@H](CCC(=O)O)NC(=O)c2cc(OCC)cc(-c3ccccc3)n2)CC1 | 94 | 31000 | 44

Row | Structure (SMILES) | Ki (P2Y purinoceptor 12) [nM] | IC50 [1] [nM] | Ratio IC50 (Platelet)
26 | CCCCCOC(=O)N1CCN(C(=O)[C@H](CCC(=O)O)NC(=O)c2cc(OC3CCN(C)CC3)cc(-c3ccccc3)n2)CC1 | 5 | 1800 | 1.8
27 | CCCCCCOC(=O)N1CCN(C(=O)[C@H](CCC(=O)O)NC(=O)c2cc(N3CCC(N)CC3)cc(-c3ccccc3)n2)CC1 | 3.3 | 2400 | 3.4
28 | CCCCCOC(=O)N1CCN(C(=O)[C@H](CCC(=O)O)NC(=O)c2cc(OCCC)cc(-c3ccccc3)n2)CC1 | 18 | 22000 | 28
29 | CCCCOC(=O)N1CCN(C(=O)[C@H](CCC(=O)O)NC(=O)c2cc(OCC3CCN(C(=O)OCC)CC3)cc(-c3ccccc3)n2)CC1 | 7.6 | 4000 | 2.2
30 | CCCCCOC(=O)N1CCN(C(=O)[C@H](CCC(=O)O)NC(=O)c2cc(N3CCC(NC)CC3)cc(-c3ccccc3)n2)CC1 | 6.5 | 1000 | 1.1
31 | CCCCOC(=O)N1CCN(C(=O)[C@H](CCC(=O)O)NC(=O)c2cc(OCC3CCN(C)CC3)cc(-c3ccccc3)n2)CC1 | 2.5 | 240 | 0.38
32 | CCOC(=O)N1CCN(C(=O)[C@H](CCC(=O)O)NC(=O)c2cc(O)cc(-c3ccccc3)n2)CC1 | 62 | 24000 | 41
33 | CCOC(=O)N1CCN(C(=O)[C@H](CCC(=O)O)NC(=O)c2cc(OCc3ccccc3)cc(-c3ccccc3)n2)CC1 | 28 | 31000 | 42
34 | CCCCOC(=O)N1CCN(C(=O)[C@H](CCC(=O)O)NC(=O)c2cc(OCC3CCCCN3)cc(-c3ccccc3)n2)CC1 (some centres not stated) | 11 | 1800 | 2
35 | CCCCOC(=O)N1CCN(C(=O)[C@H](CCC(=O)O)NC(=O)c2cc(OC3CCN(C(=O)COC)CC3)cc(-c3ccccc3)n2)CC1 | 2.4 | 520 | 0.78
36 | CCOC(=O)N1CCN(C(=O)[C@H](CCC(=O)O)NC(=O)c2cc(N(C)CCO)cc(-c3ccccc3)n2)CC1 | 87 | 57000 | 26
37 | CCCCCOC(=O)N1CCN(C(=O)[C@H](CCC(=O)O)NC(=O)c2cc(NC(=O)NCC(=O)N(C)C)cc(-c3ccccc3)n2)CC1 | 4.7 | 3400 | 3.9
38 | CCCCCOC(=O)N1CCN(C(=O)[C@H](CCC(=O)O)NC(=O)c2cc(OCCN)cc(-c3ccccc3)n2)CC1 | 8.8 | 2400 | 3
39 | CCCCOC(=O)N1CCN(C(=O)[C@H](CCC(=O)O)NC(=O)c2cc(OC3CCN(C(=O)OCC)CC3)cc(-c3ccccc3)n2)CC1 | 20 | 3700 | 5.9
40 | CCCCCOC(=O)N1CCN(C(=O)[C@H](CCC(=O)O)NC(=O)c2cc(N3CCC(COCCC)CC3)cc(-c3ccccc3)n2)CC1 | 22 | 8900 | 12
41 | CCCCCOC(=O)N1CCN(C(=O)[C@H](CCC(=O)O)NC(=O)c2cc(C(N)=O)cc(-c3ccccc3)n2)CC1 | 7.5 | 8900 | 9
42 | CCCCOC(=O)N1CCN(C(=O)[C@H](CCC(=O)O)NC(=O)c2cc(OC(=O)N(C)CC3CCOCC3)cc(-c3ccccc3)n2)CC1 | 1.5 | 590 | 0.87
43 | CCCCCCOC(=O)N1CCN(C(=O)[C@H](CCC(=O)O)NC(=O)c2cc(O)cc(-c3ccccc3)n2)CC1 | 20 | 21000 | 21
44 | CCCCOC(=O)N1CCN(C(=O)[C@H](CCC(=O)O)NC(=O)c2cc(OCCCO)cc(-c3ccccc3)n2)CC1 | 6.9 | 2900 | 5.1
45 | CCCCCOC(=O)N1CCN(C(=O)[C@H](CCC(=O)O)NC(=O)c2cc(CCCCO)cc(-c3ccccc3)n2)CC1 | 3.6 | 3200 | 4.2
46 | CCCCOC(=O)N1CCN(C(=O)[C@H](CCC(=O)O)NC(=O)c2cc(OC(=O)N3CC[C@@H](OC)C3)cc(-c3ccccc3)n2)CC1 | 1.5 | 770 | 0.97
47 | CCCCCOC(=O)N1CCN(C(=O)[C@H](CCC(=O)O)NC(=O)c2cc(C(=O)N(C)CCCOC)cc(-c3ccccc3)n2)CC1 | 2.6 | 630 | 1.4
48 | CCCCCOC(=O)N1CCN(C(=O)[C@H](CCC(=O)O)NC(=O)c2cc(C(=O)N(C)CC)cc(-c3ccccc3)n2)CC1 | 2.6 | 580 | 1.3
49 | CCCCOC(=O)N1CCN(C(=O)[C@H](CCC(=O)O)NC(=O)c2cc(OCCC3CCCCN3)cc(-c3ccccc3)n2)CC1 (some centres not stated) | 3.7 | 810 | 0.88
